# Most compounds without a hit are left out; they make up all but 3.7% or so of the library.
# KCNK3 inh = human KCNK3 channel inhibition, primary screen | CHO-KCNK3 thallium flux, FluxOR fluorescence; active compounds read low | 0.84% of 340,000 active | B-score at 10 µM | O14649;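 active = B-score under library mean minus 4 SD, starting fluorescence ratio at most library mean plus 5 SD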;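 note: more negative B-score means stronger inhibition of thallium flux through KCNK3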
# Target sequence (O14649 whole entry, looked up): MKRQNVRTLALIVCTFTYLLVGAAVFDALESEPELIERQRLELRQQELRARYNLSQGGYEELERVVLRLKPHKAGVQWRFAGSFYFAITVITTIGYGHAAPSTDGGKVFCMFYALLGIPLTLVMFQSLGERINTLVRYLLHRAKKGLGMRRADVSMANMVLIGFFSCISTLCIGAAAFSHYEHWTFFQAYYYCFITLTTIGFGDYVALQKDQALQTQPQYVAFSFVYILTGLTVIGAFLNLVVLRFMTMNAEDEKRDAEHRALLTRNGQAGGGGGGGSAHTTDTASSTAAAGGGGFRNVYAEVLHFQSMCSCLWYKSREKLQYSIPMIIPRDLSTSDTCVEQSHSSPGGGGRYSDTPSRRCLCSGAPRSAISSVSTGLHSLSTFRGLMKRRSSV
# KCNK9 block = inhibitors of human KCNK9 two-pore domain potassium channel; B-score at 10 µM; 1.2% of 310,000 active; HEK293 KCNK9, FluxOR thallium flux fluorescence; active compounds read low;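 active = ratio B-score over 3 SD below the library mean, with starting fluorescence within 5 SD of its mean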;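 note: negative B-score means less thallium flux so channel inhibition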
# hERG rescue = hERG (human) protection from proarrhythmic block | 0.51% of 310,000 active | CHO-hERG, FluxOR thallium flux, dofetilide IC70 present | Q12809 | activation (rescue from dofetilide block), less the hit threshold, % at 10 µM;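 active = activation above the mean of controls blocked by dofetilide plus 5 SD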;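 note: thallium influx through hERG after potassium depolarization seen as dye fluorescence rise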
# KCNQ1 inh = blocks the human KCNQ1 potassium channel; P51787; CHO-K1 KCNQ1, FluxOR thallium flux fluorescence; active compounds read high; B-score at 10 µM; 1.3% of 310,000 active;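 active = compounds whose thallium flux B-score, printed positive for inhibition, exceeds three library SD while starting fluorescence stays within three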;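 note: channel opened by potassium depolarization with thallium stimulus after 20 min compound exposure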
# KCNQ1 pot = human KCNQ1 channel potentiation or activation; CHO-K1 KCNQ1, thallium flux FluxOR fluorescence; active compounds read high; AID 2648; 0.35% of 310,000 active; B-score at 10 µM;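 active = fluorescence ratio B-score, a plate-corrected score, at least three library SD, with initial intensity B-score within 5 SD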
#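 System: CHO-K1 cells stably expressing KCNQ1 / Medium: assay buffer for compound exposure, DMSO matched across wells / Reagent: thallium- and potassium-containing depolarizing buffer / Compound: one concentration, matched DMSO / Incubation: 20 min compound pretreatment at room temperature / Measured by: kinetic FluxOR fluorescence, 10 s baseline plus 110 s post-stimulus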
# Kir21 inh = Kir2.1 (mouse) channel inhibition; P35561; HEK293-Kir2.1, FluxOR thallium flux fluorescence; active compounds read low; B-score at 10 µM; 0.85% of 310,000 active; AID 1672;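 active = fluorescence ratio B-score at or below minus 3 SD of library scores, with starting-brightness B-score within 2 SD, cut at about -4.2 in these data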;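 note: channel flux triggered by added potassium and thallium sulfate stimulus; B-score of peak minus minimum fluorescence over baseline after thallium stimulus; more negative B-score means stronger Kir2.1 block with less thallium influx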
# KCNK9 inh conf = human KCNK9 inhibitor confirmation | shares compounds with KCNK9 block | HEK293 KCNK9 cells, FluxOR thallium flux fluorescence | inhibition, % at 10 µM | 43% of 4,900 active;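 active = thallium signal inhibited by more than 5 SD of the compound-free buffer control wells, on both duplicate plates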;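 note: 0% = assay buffer control wells without compound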
# Kir21 sel = tests whether KCNK9 modulators also affect mouse Kir2.1. shares compounds with KCNK9 block. Kir2.1 cells, FluxOR thallium flux fluorescence. inhibition, % at 10 µM. 4% of 4,900 active. AID 492993;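 active = thallium signal drop more than 5 SD beyond the mean of the no-compound control wells, seen in both duplicate plates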;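 note: signal is fluorescence rise after thallium addition divided by baseline fluorescence; plate controls were assay buffer only for no effect and full block by chlorpromazine control for full effect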
# HEK293 Tl ctr = non-induced cell nonspecific activity of KCNK9 modulators; shares compounds with KCNK9 block; non-induced KCNK9-HEK293, FluxOR thallium flux; inhibition, % at 10 µM; 40% of 4,900 active; AID 492997;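 active = thallium signal drop beyond 5 SD of the untreated control mean, on both duplicate plates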;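 note: plate controls were buffer only IC0 wells for no effect and SID17386958 at its maximal inhibitory level for full effect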
# Numbers without * were called inactive; i = inactive; nt = no result given.
SMILES,KCNK3 inh,KCNK9 block,hERG rescue,KCNQ1 inh,KCNQ1 pot,Kir21 inh,KCNK9 inh conf,Kir21 sel,HEK293 Tl ctr
N#C/C(=C\c1c(Cl)cccc1Cl)c1nc2ccccc2[nH]1,i,-8.8*,-13,i,i,-1,46%*,i,i
COc1ccc(N2CCN(c3nc(-c4cccs4)nc4ccccc34)CC2)cc1,i,-14*,-17,i,i,1.9,31%*,i,28%*
CCOC(=O)C1=C(C)N=C2SC(C(=O)OC)=CC(=O)N2C1c1cccc(OC)c1 (stereo not drawn),i,i,-5,i,i,-0.51,nt,nt,nt
O=C(c1ccc(-c2cccc(C(F)(F)F)c2)o1)N1CCN(c2ccccc2O)CC1,i,-8.5*,-16,i,i,1.1,50%*,i,i
NS(=O)(=O)c1ccc(NCc2cc(Cl)ccc2OCc2ccc(F)cc2)cc1,i,-13*,-7,i,i,-2.3,50%*,i,42%*
CC(C)OCCCn1c(=NC(=O)c2ccncc2)c(C#N)cc2c(=O)n3ccccc3nc21,i,i,-21,i,i,-0.29,nt,nt,nt
COc1cccc(CN(C)C(=O)c2ccc(Oc3ccccc3)cc2)c1OC,i,i,-10,i,i,0.1,i,i,i
Cc1ccc(C2N(C)c3ccccc3-c3nc4ccccc4n32)o1 (stereo not drawn),i,-11*,-11,i,i,-2.6,32%*,i,30%*
N#C/C(=C\c1c(Cl)cccc1Cl)c1nc2ccccc2o1,i,i,-14,i,i,0,i,i,i
CCCCC(=O)Nc1ccc(F)c(Cl)c1,i,i,-13,i,i,0.44,nt,nt,nt
CCN1C(=O)C2(Nc3ccccc3-c3nc4ccccc4n32)c2cc(OC)ccc21 (stereo not drawn),i,-15*,-13,i,i,-1.2,58%*,i,24%*
Cc1ccc(NS(=O)(=O)c2cc(C(=O)N(C)C3CCN(C)CC3)ccc2Cl)cc1Cl,i,nt,nt,nt,nt,nt,nt,nt,nt
COCC(C)NC(=O)c1cc2c(ccc3ccccc32)oc1=O (stereo not drawn),i,i,0,i,i,0.25,nt,nt,nt
COc1ccccc1NC(=O)c1ccc(CN(c2cc(Cl)ccc2C)S(=O)(=O)c2ccccc2)cc1,i,i,-4,i,i,0.47,nt,nt,nt
COc1ccc(OCC(=O)NC2CCCN(Cc3ccc(Cl)cc3)C2)cc1 (stereo not drawn),i,i,-6,i,i,-1.4,nt,nt,nt
CCc1noc(C)c1C(=O)NNC(=O)COc1cc(C)ccc1C,i,nt,nt,nt,nt,nt,nt,nt,nt
Cc1ccc(S(=O)(=O)c2c(C)cc(C)nc2Cl)cc1,i,i,-12,i,i,-2.2,nt,nt,nt
O=c1c(Cc2ccc(Cl)cc2Cl)c(O)ccn1Cc1ccc(Cl)cc1,i,i,-9,8*,i,0.95,i,i,i
COc1ccc(NC(=O)CCSc2ccc(C)cc2)cc1S(=O)(=O)Nc1ccccc1Cl,i,i,-6,i,i,-1.2,i,i,i
CCCCN(CC(O)COc1cccc(C)c1)CC(O)COc1cccc(C)c1 (stereo not drawn),i,i,-18,i,i,-3,i,i,42%*
CC1CCc2c(sc(NC(=O)c3ccc(Cn4cc([N+](=O)[O-])cn4)o3)c2C#N)C1 (stereo not drawn),i,-16*,-10,i,i,-0.41,46%*,i,30%*
COc1ccc2cc(C#N)c(N3CCN(C(=O)c4ccccc4C)CC3)nc2c1,i,i,-12,i,i,-1.2,i,i,i
Cc1ccc(C)c(C(=O)COC(=O)c2cc([N+](=O)[O-])ccc2NCCO)c1,i,-8.2*,-9,i,11*,1.3,59%*,i,i
COc1ccc(NS(=O)(=O)c2cc(NC(=O)CCSc3ccccc3)ccc2OC)cc1,i,i,1,i,i,0.11,i,i,i
O=C(CSc1nc2ccccc2c(=O)n1CCCC(=O)N1CCCC1)NCc1ccco1,i,i,-11,i,i,0.51,nt,nt,nt
SMILES,KCNK3 inh,KCNK9 block,hERG rescue,KCNQ1 inh,KCNQ1 pot,Kir21 inh,KCNK9 inh conf,Kir21 sel,HEK293 Tl ctr
Cc1ccc(CC(C(=O)O)C(C)C(=O)Nc2ccc(F)cc2)cc1 (stereo not drawn),i,i,-4,i,i,2.3,nt,nt,nt
O=C(N/N=C/c1cc(Br)cc(Br)c1O)c1cccc(S(=O)(=O)N2CCOCC2)c1,i,-8.5*,-13,i,i,-0.21,59%*,i,68%*
COc1cc(O)c(CC=C(C)C)c(O)c1C(=O)CCc1ccc(O)cc1,i,-14*,-15,i,i,1.6,32%*,i,34%*
COc1cccc(-n2cc(C(=O)NC(C)C)c3ccccc3c2=O)c1,i,i,-3,i,i,0.56,nt,nt,nt
COCCOc1cc(NC(=O)c2cccc(OC)c2)c(Cl)cc1Cl,i,i,-5,i,i,0.68,nt,nt,nt
CC(=O)c1cn(CCOc2ccccc2C)c2ccccc12,i,i,-8,i,i,-1,nt,nt,nt
O=C(OCc1ccc(Cl)cc1)c1ccccc1C(=O)c1ccccc1,i,-12*,-9,i,i,-2.7,52%*,34%*,49%*
CCOc1ccccc1CNS(=O)(=O)c1ccc2c(c1)oc(=O)n2C,i,i,-2,i,i,-2.2,nt,nt,nt
Cc1ccc(-c2cc(-c3n[nH]c(=S)o3)c3ccccc3n2)cc1,i,i,12*,i,15*,0.07,i,i,i
CCOC(=O)c1c(NC(=O)C(C)Sc2cn(C)c3ccccc23)sc2c1CCC2 (stereo not drawn),i,i,-15,i,i,0.63,i,i,i
C/C(=N\NC(=O)c1ccccc1O)C1C(=O)c2ccccc2C1=O,i,i,-31,11*,i,0.93,i,i,24%*

# From PubChem BioAssay
